Hit rate of the full screen: of about 330,000 compounds, about 2,000 (0.61%) were called active. The sample holds actives, similar compounds and a random draw of the others, so the mix is not that of the screen. Values without a mark were called inactive.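 The calls were made as follows: active = inhibition above that plate's mean sample inhibition plus 3 SD (cut at about 26% in these data); inactive = the rest.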
Assay: ATP-evoked calcium signal inhibitors, parental CHO, primary screen, counter-screen for OX1R antagonist project, cell-based, fluorescence, Fluo-8 calcium dye (AID 463079);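 also: 0% = ATP-challenged DMSO wells and 100% = DMSO wells without ATP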
Details: parental CHO-K1, ATP-induced calcium, Fluo-8 fluorescence; at 5.6 µM; active compounds read high
Procedure, shortened: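 Measured by: calcium-sensitive Fluo-8 fluorescence / Test system: CHO parental line / Controls: ATP-challenged DMSO wells low, unchallenged DMSO wells high / Measure: % inhibition / Compound: single nominal dose of 5.6 µM per compound / Replicates: single well per compound, no replicates / Reagent: ATP as calcium-mobilizing challenge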

First: Cc1cccc(-c2nc3c(c(SCC(=O)N4CCOCC4)n2)CCCC3)c1
Second: Cc1nn(C(C)C(=O)N2CCOCC2)c(=O)c2nn(-c3ccccc3)c(C)c12 (stereo unspecified)
The inhibition of the first is lower: -8.39% for the first, -7.21% for the second.

Compared with `CC[C@]1(O)C[C@@H]2CN(CCc3c([nH]c4ccccc34)[C@@](C(=O)OC)(c3cc4c(cc3OC)N(C)[C@H]3[C@@](O)(C(=O)OC)[C@H](OC(C)=O)[C@]5(CC)C=CCN6CC[C@]43[C@@H]65)C2)C1`, `CC[C@]12c3[nH]c4ccc(Cl)cc4c3CCN1C(=O)[C@@H](CC(=O)NCCCOC)C[C@@H]2C(=O)N1CCN(C(=O)C2CC2)CC1` is higher in inhibition: -20.6% for the first, -12.5% for the second.

Compared with `Cc1nc2nc(CSc3nc4ccccc4s3)cc(=O)n2[nH]1`, `O=C(O)c1ccccc1CSc1nc2ccccc2s1` is higher in inhibition: -18.4% for the first, -0.85% for the second.

Compared with `CN1CCc2nc(SC(C(=O)O)c3ccccc3)c(C#N)c(-c3cccs3)c2C1` (stereo unspecified), `CCC(C(=O)Nc1ccc2c(c1)OCCO2)c1ccccc1` (stereo unspecified) is lower in inhibition: -2.58% for the first, -14.5% for the second.

First: CC[C@]1(C(=O)OC)[C@H]2C(=O)N(Cc3ccccc3)C(=O)[C@H]2[C@H]2CN=C(SCc3ccccc3)N21
Second: CC(=O)Nc1ccc(N2C(=O)C3C4CC(=O)C(c5ccccc54)C3C2=O)cc1 (stereo unspecified)
The inhibition of the first is lower: -23.1% for the first, 9.03% for the second.

First: COc1ccc(N2CCN(c3ccc([N+](=O)[O-])cc3Cl)CC2)cc1
Second: COc1ccc(N2CCN(C(=O)CCc3nc(-c4ccc(C)cc4)no3)CC2)cc1
The inhibition of the first is higher: 12% for the first, -13.6% for the second.

Compared with `Cc1ccc(N2CCN(S(=O)(=O)N(C)C)CC2)cc1Cl`, `CN(C)CCCNC(=S)N1CCN(c2nc(-c3ccccc3)cs2)CC1` is higher in inhibition: -18.3% for the first, -5.41% for the second.

Going from `CCCOc1ccc(Cc2c(O)nc(N)[nH]c2=O)cc1C` to `CCN(CC)S(=O)(=O)c1ccc(N(C)CCc2ccc(OC)c(OC)c2)nc1`, the inhibition falls from -2.86% to -13.7%.

Compared with `COc1cc(OC)cc(-c2cc3ccc(F)cc3cn2)c1`, `COc1cc(OC)cc(C(=O)NCC(=O)OCC(=O)NC(C)CCc2ccccc2)c1` (stereo unspecified) is higher in inhibition: -22.7% for the first, -9.76% for the second.

Going from `COc1ccc(-c2noc(C(C)NS(=O)(=O)c3ccc(NC(C)=O)cc3)n2)cc1` (stereo unspecified) to `CCC(C(=O)OCC(=O)Nc1ccc(C(=O)Nc2ccc(OC)cc2)cc1)c1ccccc1` (stereo unspecified), the inhibition rises from -2.83% to 2.63%.

Compared with `Cc1ccc(OCC(=O)Nc2ccccc2C(=O)NC2CC2)cc1`, `Cc1cc(C)cc(OCC(=O)NC(C)c2ccccc2)c1` (stereo unspecified) is lower in inhibition: -12.7% for the first, -19.1% for the second.

Going from `Cc1nc(-c2ccc(Cl)cc2)sc1C(=O)CBr` to `O=C(Cc1c(F)cccc1Cl)Nc1ncc([N+](=O)[O-])s1`, the inhibition falls from 16.1% to 3.65%.

Compared with `COc1ccc(NC(=O)c2ccccc2[N+](=O)[O-])cc1OC`, `CCc1ccccc1NC(=O)c1ccc2c(c1)CCN2S(C)(=O)=O` is lower in inhibition: -4.31% for the first, -12.5% for the second.

First: COc1ccccc1N1CCN(C(=O)CSc2ncnc3c2cnn3-c2ccc(C)c(C)c2)CC1
Second: CCC(C)N(C(=O)CSc1nnnn1-c1ccccc1OC)C1CCS(=O)(=O)C1 (stereo unspecified)
The inhibition of the first is higher: -14.4% for the first, -20% for the second.

Going from `O=C(N/C(=C\c1ccc(F)cc1)C(=O)N1CCCCCC1)c1ccccc1` to `Cc1cccn2cc(-c3cccc(S(=O)(=O)N4CCCCC4)c3)nc12`, the inhibition falls from -14% to -20.2%.

Going from `CC1=C(C)CC2C(=O)N(c3cccc4ccccc34)C(=O)C2C1` (stereo unspecified) to `CCOC(=O)c1c(CN2CCOCC2)n(-c2ccccc2)c2ccc(O)cc12`, the inhibition rises from -11.3% to -10.2%.

Going from `COc1cccc(C(=O)OCC(=O)c2[nH]c(C)c(C(C)=O)c2C)c1` to `CC(=O)c1c(C)[nH]c(C(=O)COC(=O)c2cccs2)c1C`, the inhibition rises from -11.5% to -6.37%.

Compared with `CC[C@]12c3[nH]c4ccc(OC)cc4c3CCN1C(=O)C(CC(=O)NCCN1CCOCC1)C[C@@H]2C(=O)N1CCN(C(=O)C2CC2)CC1` (stereo partly specified), `CC1CCCCN1CCCNC(=O)Cn1ncc2c([nH]c3ccccc32)c1=O` (stereo unspecified) is lower in inhibition: -9.94% for the first, -10.7% for the second.

Compared with `OCC[C@H]1C[C@@H](O)[C@H](O)[C@@]2(OCCc3ccccc32)O1`, `c1ccc(CN=C2Nc3ccccc3CS2)nc1` is lower in inhibition: -2.14% for the first, -13.6% for the second.

Going from `O=C(/C=C/c1ccc2c(c1)OCCO2)c1ccc(O)cc1` to `O=C(O)/C=C/c1ccc(OCCCF)cc1`, the inhibition falls from 3.62% to -5.89%.

Going from `Cc1ccc(N(CC(=O)Nc2cc(C)cc(C)c2)S(=O)(=O)c2cccc3nonc23)cc1` to `CC(=O)c1c(C)n(-c2ccc(N(C)C)cc2)c2ccc(OCC(N)=O)cc12`, the inhibition rises from -11.6% to -2.26%.

Going from `CCN(CC)S(=O)(=O)c1ccc(N(C)Cc2cccc(OC)c2OC)nc1` to `Nc1ncnc2c1ncn2[C@@H]1O[C@H](CNS(=O)(=O)c2ccc(-c3ccno3)s2)[C@@H](O)[C@H]1O`, the inhibition falls from 28.5% to -2.72%.

In the case of `O=[N+]([O-])c1c(NCCO)cc(Sc2nc3ccccc3s2)c2nonc12`, the inhibition is reported as 77.3% (active).
For `CN(C)S(=O)(=O)N1CCN(c2ccc([N+](=O)[O-])cc2)CC1`, the inhibition was 29% (active).
With `COc1ccc(-c2noc(CN(C)S(=O)(=O)c3ccc(C)cc3)n2)cc1` the inhibition was 38.9% (active).
With `CC(=O)Oc1ccccc1C(=O)Nc1ncc([N+](=O)[O-])s1` the inhibition was 39% (active).
For `CCc1ccccc1N1C(=O)C2C3CC(=O)C(c4ccccc43)C2C1=O` (stereo unspecified), the inhibition was 29.8% (active).
With `CC(=O)c1c(C)[nH]c(C(=O)COC(=O)c2cccc(S(=O)(=O)N(C)c3ccccc3)c2)c1C` the inhibition was 74.8% (active).
For `COc1cc(OC)cc(C(=O)N[C@H](C(=O)OCC(=O)NC(C)c2ccccc2)C(C)C)c1` (stereo partly specified), the inhibition was 41.6% (active).
With `CCC(C(=O)Nc1ccc(C(C)C)cc1)c1ccccc1` (stereo unspecified) the inhibition was 54% (active).
For `O=C(/C=C(O)/C=C/c1ccc(O)cc1)/C=C/c1ccc(O)cc1`, the inhibition was 44.2% (active).
With `CC1(C)C=Cc2c(ccc3c2OC[C@@H](c2ccc(O)cc2O)C3)O1` the inhibition was 94.3% (active).
With `CCN(CC)S(=O)(=O)c1ccc(N(C)Cc2ccc(C(F)(F)F)cc2)nc1` the inhibition was 43.6% (active).
In the case of `CC(=O)c1c(C)n(-c2ccc(C)cc2)c2ccc(O)cc12`, the inhibition is reported as 81.6% (active).
